Results reported in ChEMBL document CHEMBL4316597, “Design, Synthesis, and Biological Evaluation of Itaconic Acid Derivatives as Potential Anti-Influenza Agents” (J Med Chem, 2019).
Activity calls are given as the source filed them. The calls are words filed in the database; no cut-off is given here.

How the values were obtained:
[1] = Cytotoxicity against MDCK cells assessed as cell death after 72 hrs by MTT assay; assay type: cell-based, Canis lupus familiaris; details: dog
Method in brief: (§1)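 MDCK or RD cells at 2 × 10^4/well in E10, overnight at 37 °C/5% CO2, DPBS wash, then exposed to graded compound concentrations for 72 h. MTT added for 3 h, formazan dissolved in DMSO, absorbance read at 570 nm. CC50 (50% cell death) by Reed–Muench.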

Influenza A virus [2] = assay: Antiviral activity against pandemic Influenza A virus A/TW/2235/09 (H1N1) SO4 infected in MDCK cells after 72 hrs by crystal violet-staining based assay; assay type: functional, organism-based; details: A/TW/2235/09 (H1N1) SO4, MDCK
Method in brief: (§2)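 Cells seeded at 2 × 10^4/well in E10 (DMEM, 10% FBS), 16–24 h at 37 °C/5% CO2, washed with DPBS, then infected at nine-fold TCID50 with or without serial compound concentrations. Influenza is run in MDCK and enterovirus/rhinovirus in RD. Incubated 72 h, fixed in 4% paraformaldehyde, stained with 0.1% crystal violet, and read for cell density. EC50 = 50% CPE inhibition by Reed–Muench; mean ± S.D. of at least three runs.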

[3] = Cytotoxicity against human RD cells assessed as cell death after 72 hrs by MTT assay; assay type: cell-based; method in brief: as §1
Influenza A virus [4] = assay: Antiviral activity against Influenza A virus (A/WSN/33) infected in MDCK cells assessed as inhibition of virus-induced cytopathic effects at 10 uM after 36 hrs by microscopic analysis; assay type: functional, organism-based; details: A/WSN/1933(H1N1)
Method in brief: (§3)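 MDCK cells (2 × 10^5/well) grown 16–24 h, infected with A/WSN/33 at MOI 0.5 for 1 h, rinsed twice with DPBS, then kept in serum-free E0 with 10 μM compound at 37 °C. Cell morphology checked by light microscopy at 12 and 36 h pi. Drug-only and virus-only arms included; three repetitions.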

Influenza A virus [5] = assay: Inhibition of viral protein synthesis in Influenza A virus (A/WSN/33) infected in MDCK cells assessed as effect on NS2 protein level at 10 uM measured up to 9 hrs post infection by Western blot analysis; assay type: functional, organism-based; details: A/WSN/1933(H1N1)
Method in brief: (§4)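 MDCK cells (5 × 10^5/well) infected with A/WSN/33 at MOI 0.1, washed twice, then held in E0 with or without 10 μM compound. Lysed in Triton X-100/deoxycholate buffer, equal protein separated by SDS-PAGE, and immunoblotted for viral proteins with GAPDH as loading control. Time-course harvests up to 9 h pi.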

Influenza A virus [6] = assay: Antiviral activity against Influenza A virus (A/WSN/33) infected in MDCK cells assessed as reduction in virus-induced cytopathic effect after 72 hrs by crystal violet-staining based assay; assay type: functional, organism-based; details: A/WSN/1933(H1N1); method in brief: as §2
[7] = Selectivity ratio of CC50 for MDCK cells to EC50 for pandemic Influenza A virus A/TW/90206/09 (H1N1) SO4; assay type: toxicity; details: dog, read-out: Ratio CC50/EC50
Method in brief: (§5)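 MDCK cells (2 × 10^4/well, E10, 16–24 h) infected at nine-fold TCID50 with compound for 72 h, 37 °C, 5% CO2. Cells were fixed in 4% paraformaldehyde and stained with crystal violet; EC50 is from Reed–Muench. For CC50, cells had compound alone for 72 h, then MTT 3 h, DMSO, A570, Reed–Muench. SI = CC50/EC50; three independent experiments.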

Influenza A virus [8] = assay: Inhibition of viral protein sub-cellular distribution in Influenza A virus (A/WSN/33) infected in MDCK cells assessed as reduction in NS2 protein distribution to cytoplasm at 10 uM measured after 9 hrs post infection by IF-staining based microscopy; assay type: functional, organism-based; details: A/WSN/1933(H1N1)
Method in brief: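 MDCK cells grown on coverslips (2 × 10^5/well, 16 h), infected at MOI 0.1 for 1 h, washed, then kept in E0 with test compound (1 or 10 μM) or LMB 10 nM; DMSO 0.05% as mock. Fixed at 9 h pi in 4% paraformaldehyde and immunostained for M1, NP, NS2 or PA (1:50), with Hoechst nuclear stain. Viewed by confocal microscopy at 63×. NP nuclear/cytoplasmic intensity ratio quantified; three independent experiments.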

Enterovirus [9] = assay: Antiviral activity against Rhinovirus 71903 infected in human RD cells after 72 hrs by crystal violet-staining based assay; assay type: functional, organism-based; details: Enterovirus, 71903, RD; method in brief: as §2
Erythrocyte = assay: Induction of hemagglutination in guinea pig RBC at serial dilution from 50 uM after 1 hr by HAI assay; assay type: cell-based, Cavia porcellus
Method in brief: (§6)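 Virus titrated on 0.5% guinea pig RBCs to define 1 HA unit; 4 HA units used. Compound two-fold serially diluted from 50 µM and mixed with virus for 30 min at room temperature, or tested without virus for direct agglutination. 0.5% RBCs then added and agglutination scored after 1 h. DMSO/RBC-only and virus-only controls included.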

Influenza A virus [10] = assay: Antiviral activity against Influenza A virus (A/WSN/33) infected in MDCK cells at 10 uM added at 6 hrs to 9 hrs post infection and measured after 9 hrs by plaque assay; assay type: functional, organism-based; details: A/WSN/1933(H1N1)
Method in brief: (§7)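 MDCK monolayers exposed to compound (1 or 10 μM) over windows of −3, −1, 0, 3 or 6 to 9 h pi. A/WSN/33 adsorbed at MOI 0.1 from −1 to 0 h, then removed with a PBS wash. Supernatant taken at 9 h pi and titred by plaque assay, normalised to virus-only (100%). Average of three independent experiments.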

Influenza A virus [11] = assay: Antiviral activity against pandemic Influenza A virus A/TW/90206/09 (H1N1) SO4 infected in MDCK cells after 72 hrs by crystal violet-staining based assay; assay type: functional, organism-based; details: A/TW/90206/09 (H1N1) SO4, MDCK; method in brief: as §2
[12] = Selectivity ratio of CC50 for MDCK cells to EC50 for Influenza A virus A/TW/03384/13; assay type: toxicity; details: dog, read-out: Ratio CC50/EC50; method in brief: as §5
Enterovirus A71 = assay: Antiviral activity against Enterovirus A71 TW/2231/1998 infected in human RD cells after 72 hrs by crystal violet-staining based assay; assay type: functional, organism-based; details: Enterovirus A, TW/2231/1998, RD; method in brief: as §2
Influenza A virus [13] = assay: Inhibition of viral protein synthesis in Influenza A virus (A/WSN/33) infected in MDCK cells assessed as effect on PA protein level at 10 uM measured up to 9 hrs post infection by Western blot analysis; assay type: functional, organism-based; details: A/WSN/1933(H1N1); method in brief: as §4
MDCK = assay: Cytotoxicity against MDCK cells at 10 uM after 12 to 36 hrs by microscopic analysis; assay type: cell-based, Canis lupus familiaris; details: dog; method in brief: as §3
Enterovirus [14] = assay: Antiviral activity against Rhinovirus 71803 infected in human RD cells after 72 hrs by crystal violet-staining based assay; assay type: functional, organism-based; details: Enterovirus, 71803, RD; method in brief: as §2
[15] = target: Hemagglutinin (Influenza A virus) (UniProt B4URE7); assay: Inhibition Influenza A virus (A/WSN/33) HA infected in guinea pig RBC assessed as reduction in hemagglutination at serial dilution from 50 uM after 1 hr by HAI assay; details: Influenza A virus (A/WSN/1933(H1N1)); method in brief: as §6
Influenza A virus [16] = assay: Antiviral activity against Influenza A virus (A/WSN/33) infected in MDCK cells at 10 uM added at -1 hrs to 9 hrs post infection and measured after 9 hrs by plaque assay; assay type: functional, organism-based; details: A/WSN/1933(H1N1); method in brief: as §7

Hemagglutinin (Influenza A virus), sequence (B4URE7 as listed by the source): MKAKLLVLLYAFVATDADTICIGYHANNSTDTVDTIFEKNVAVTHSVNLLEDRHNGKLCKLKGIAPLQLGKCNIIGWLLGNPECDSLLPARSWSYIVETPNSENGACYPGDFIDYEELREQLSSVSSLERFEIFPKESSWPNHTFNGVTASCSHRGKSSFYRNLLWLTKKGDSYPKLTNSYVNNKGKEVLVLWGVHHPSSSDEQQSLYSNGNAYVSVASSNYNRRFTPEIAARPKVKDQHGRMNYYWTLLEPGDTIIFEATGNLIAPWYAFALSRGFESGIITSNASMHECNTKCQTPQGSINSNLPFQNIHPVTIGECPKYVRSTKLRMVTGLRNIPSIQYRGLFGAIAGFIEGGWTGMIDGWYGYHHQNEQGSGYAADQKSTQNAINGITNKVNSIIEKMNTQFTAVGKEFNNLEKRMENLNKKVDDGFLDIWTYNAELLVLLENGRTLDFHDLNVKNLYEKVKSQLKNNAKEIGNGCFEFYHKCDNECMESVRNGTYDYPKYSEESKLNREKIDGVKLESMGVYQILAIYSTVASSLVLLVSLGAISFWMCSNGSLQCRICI

In the case of `C=C(CC(=O)Nc1ccc(F)cc1F)C(=O)Nc1ccc(F)cc1F`, the CC50 at 72 h [1] is reported as 84.7 µM, the EC50 (Influenza A virus [2]) is reported as 2.36 µM and the CC50 at 72 h [3] is reported as 74.6 µM. For the same compound, the Activity (Influenza A virus [4]) was “Active”, the inhibition (Influenza A virus [5]) was “inactive” and the EC50 (Influenza A virus [6]) was 2.84 µM. The selectivity ratio [7] was 28, the inhibition (Influenza A virus [8]) was “inactive” and the EC50 (Enterovirus [9]) was > 50 µM. The Activity (Erythrocyte) was “Non-Toxic”, the Activity (Influenza A virus [10]) was “inactive” and the EC50 (Influenza A virus [11]) was 2.98 µM. For the same compound, the selectivity ratio [12] was 23, the EC50 (Enterovirus A71) was 4.5 µM and the inhibition (Influenza A virus [13]) was “inactive”. For the same compound, the Activity (MDCK) was “Non-Toxic”, the EC50 (Enterovirus [14]) was > 50 µM and the inhibition [15] was “inactive”. For the same compound, the Activity (Influenza A virus [16]) was “Active”.
